Test results from ChEMBL document CHEMBL6078676, “In Vitro and In Vivo Leishmanicidal Activity of Beauvericin” (J Nat Prod, 2024).
≈ marks a conversion by molar mass, not a printed value. Calls of active or inactive are those of the source. The rule behind the calls is not given here.

Legend:
Leishmania amazonensis [1] = test: Antileishmanial activity against Leishmania amazonensis IFLA/BR/67/PH8 promastigote assessed as parasite killing incubated for 24 hrs; format: functional, organism-based; conditions: IFLA/BR/67/PH8, 24 h
In short: (§1)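 Axenic parasites (5 × 10^6/well) were exposed for 24 h to increasing concentrations of compound dissolved in DMSO. MTT (5 mg/mL) was added for 3 h and the reaction stopped with 20% SDS. Formazan was read at 600 nm against a 650 nm reference to give EC50. Leishmania grew in supplemented M199 pH 7.4 at 25 °C; T. cruzi Y epimastigotes grew in LIT with 10% FBS at 28 °C.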

Leishmania amazonensis [2] = test: Antileishmanial activity against Leishmania amazonensis IFLA/BR/67/PH8 intracellular amastigote assessed as parasite killing incubated for 24 hrs; format: functional, organism-based; conditions: IFLA/BR/67/PH8, 24 h
Leishmania braziliensis [3] = test: Antileishmanial activity against Leishmania braziliensis MHOM/BR/91/H3227 promastigote assessed as parasite killing incubated for 24 hrs; format: functional, organism-based; conditions: MHOM/BR/91/H3227, 24 h; in short: as §1
Leishmania braziliensis [4] = test: Antileishmanial activity against Leishmania braziliensis MHOM/BR/91/H3227 intracellular amastigote assessed as parasite killing incubated for 24 hrs; format: functional, organism-based; conditions: MHOM/BR/91/H3227, 24 h
[5] = Cytotoxicity against mouse BMDM cells assessed as cell viability incubated for 24 hrs by MTT assay; format: toxicity, cell-based
In short: (§2)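 MTT viability after 24 h exposure to increasing concentrations (DMSO solution) gave CC50. BMDM (4 × 10^5/well) were differentiated for 7 days from female BALB/c marrow in RPMI with 20% FBS and 30% L929 supernatant. L929 fibroblasts (5 × 10^4/well) were in supplemented RPMI. Both were held at 37 °C, 5% CO2. Read at 600/650 nm after 3 h MTT and SDS stop.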

Trypanosoma cruzi = test: Antitrypanosomal activity against Trypanosoma cruzi Y epimastigote assessed as parasite killing incubated for 24 hrs; format: functional, organism-based; in short: as §1
[6] = Cytotoxicity against mouse L929 cells assessed as cell viability measured for 24 hrs by MTT assay; format: toxicity, cell-based; in short: as §2
[7] = Selectivity index, ratio of CC50 for cytotoxicity against mouse BMDM cells assessed as cell viability to EC50 for antileishmanial activity against Leishmania amazonensis IFLA/BR/67/PH8 promastigote assessed as parasite killing; format: toxicity, cell-based; conditions: read-out: Ratio CC50/EC50
In short: (§3)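 Ratio of 24 h MTT CC50 in BALB/c BMDM to Leishmania EC50.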

[8] = Selectivity index, ratio of CC50 for cytotoxicity against mouse BMDM cells assessed as cell viability to EC50 for antileishmanial activity against Leishmania amazonensis IFLA/BR/67/PH8 intracellular amastigote; format: toxicity, cell-based; conditions: read-out: Ratio CC50/EC50; in short: as §3
[9] = Selectivity index, ratio of CC50 for cytotoxicity against mouse BMDM cells assessed as cell viability to EC50 for antileishmanial activity against Leishmania braziliensis MHOM/BR/91/H3227 promastigote assessed as parasite killing; format: toxicity, cell-based; conditions: read-out: Ratio CC50/EC50; in short: as §3
[10] = Selectivity index, ratio of CC50 for cytotoxicity against mouse BMDM cells assessed as cell viability to EC50 for antileishmanial activity against Leishmania braziliensis MHOM/BR/91/H3227 intracellular amastigote assessed as parasite killing; format: toxicity, cell-based; conditions: read-out: Ratio CC50/EC50; in short: as §3
[11] = Selectivity index, ratio of CC50 for cytotoxicity against mouse L929 cells assessed as cell viability to EC50 for antitrypanosomal activity against Trypanosoma cruzi Y epimastigote assessed as parasite killing; format: toxicity, cell-based; conditions: read-out: Ratio CC50/EC50
In short: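 Ratio of 24 h MTT CC50 in L929 fibroblasts to T. cruzi Y epimastigote EC50.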

Leishmania amazonensis [12] = test: Induction of membrane morphological changes in Leishmania amazonensis IFLA/BR/1967/PH8 promastigote upto 1.2 uM incubated for 24 hrs by optical microscopic analysis; format: functional, organism-based
Leishmania amazonensis [13] = test: Induction of membrane morphological changes in Leishmania amazonensis IFLA/BR/67/PH8 promastigote assessed as shortening of cell body at 2.4 to 9.6 uM incubated for 24 hrs by optical microscopic analysis; format: functional, organism-based; conditions: dose 2.4-9.6 µM
Leishmania amazonensis [14] = test: Induction of membrane morphological changes in Leishmania amazonensis IFLA/BR/67/PH8 promastigote assessed as rounding of cell body at 2.4 to 9.6 uM incubated for 24 hrs by optical microscopic analysis; format: functional, organism-based; conditions: dose 2.4-9.6 µM
Leishmania amazonensis [15] = test: Induction of membrane morphological changes in Leishmania amazonensis IFLA/BR/67/PH8 promastigote assessed as aberrant nuclei 2.4 to 9.6 uM incubated for 24 hrs by optical microscopic analysis; format: functional, organism-based; conditions: dose 2.4-9.6 µM
Leishmania amazonensis [16] = test: Induction of membrane morphological changes in Leishmania amazonensis IFLA/BR/67/PH8 promastigote assessed as cell debris formation 2.4 to 9.6 uM incubated for 24 hrs by optical microscopic analysis; format: functional, organism-based; conditions: dose 2.4-9.6 µM
Leishmania braziliensis [17] = test: Induction of membrane morphological changes in Leishmania braziliensis MHOM/BR/91/H3227 assessed as appearance of slender cell bodies at 1.2 to 9.6 uM incubated for 24 hrs by optical microscopic analysis; format: functional, organism-based; conditions: dose 1.2-9.6 µM
Leishmania braziliensis [18] = test: Induction of membrane morphological changes in Leishmania braziliensis MHOM/BR/91/H3227 assessed as appearance of sperm-like structure at 1.2 to 9.6 uM incubated for 24 hrs by optical microscopic analysis; format: functional, organism-based; conditions: dose 1.2-9.6 µM
Leishmania braziliensis [19] = test: Induction of membrane morphological changes in Leishmania braziliensis MHOM/BR/91/H3227 assessed as appearance of leaf-like promastigotes at 1.2 to 9.6 uM incubated for 24 hrs by optical microscopic analysis; format: functional, organism-based; conditions: dose 1.2-9.6 µM
Leishmania amazonensis [20] = test: Antileishmanial activity against Leishmania amazonensis IFLA/BR/67/PH8 amastigotes infected in mouse BMDM cells assessed as inhibition of parasite growth upto 1.6 uM pre-infected in cells for 24 hrs followed by compound addition and measured after 48 hrs by cell imaging analysis; format: functional, organism-based
In short: (§4)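 BALB/c BMDM (4 × 10^5) on coverslips were infected with stationary-phase L. amazonensis promastigotes, MOI 5, for 24 h at 34 °C, 5% CO2. After a PBS wash, cells received fresh RPMI with 0.4–1.6 μM. Incubation ran 24 h, 48 h, or 24 + 24 h with fresh medium. Cells were MeOH-fixed and stained; ≥300 cells were counted for infection rate, amastigotes/100 macrophages, and their product, relative to untreated. Two independent assays in triplicate.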

Leishmania amazonensis [21] = test: Antileishmanial activity against Leishmania amazonensis IFLA/BR/67/PH8 amastigotes infected in mouse BMDM cells assessed as reduction in infectivity index at 1.6 uM pre-infected in cells for 24 hrs followed by compound addition and measured after 48 hrs; format: functional; set-up: scale not given: the % may be the effect or the level left; in short: as §4
Leishmania amazonensis [22] = test: Antileishmanial activity against Leishmania amazonensis IFLA/BR/67/PH8 amastigotes infected in mouse BMDM cells at 1.6 uM pre-infected in cells for 24 hrs followed by compound addition and measured after 48 hrs; format: functional, organism-based; in short: as §4
Leishmania braziliensis [23] = test: Antileishmanial activity against Leishmania braziliensis MHOM/BR/91/H3227 intracellular amastigotes infected in mouse BMDM cells assessed as reduction in infectivity index at 1.6 uM pre-infected in cells for 24 hrs followed by compound addition and measured after 48 hrs by cell imaging analysis; format: functional; set-up: scale not given: the % may be the effect or the level left
In short: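 BMDM infected with stationary-phase L. braziliensis promastigotes, MOI 10, for 24 h at 34 °C, 5% CO2. After washing, cells were given 0.4–1.6 μM in fresh RPMI for 48 h. MeOH fixation and staining, then ≥300 host cells counted. Infectivity index (infection rate × amastigotes per 100 macrophages) expressed relative to untreated; two independent assays in triplicate.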

[24] = Cytotoxicity against mouse BMDM cells assessed as cell viability at 1.6 uM incubated for 24 hrs by MTT assay; format: toxicity, cell-based
Leishmania amazonensis [25] = test: Antileishmanial activity against Leishmania amazonensis IFLA/BR/67/PH8 amastigotes infected in female BALB/c mouse assessed as reduction in parasite burden at 5 to 10 mg/kg, ip administered for 15 days; format: functional, organism-based; conditions: dose 5-10 mg/kg, time 15.0 day
In short: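 Female BALB/c mice (35 days old) were infected at the tail base with ~1 × 10^6 stationary-phase L. amazonensis promastigotes. Treatment was 5 or 10 mg/kg/day ip in 150 μL DMSO/0.9% NaCl (1:9), daily for 15 days from week 7 to week 9; vehicle controls, 5 per group. Lesion parasite load was measured by limiting dilution in M199 with wells read after 7 days.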

MDA-MB-231 = test: Inhibition of cell migration in human MDA-MB-231 cells; format: functional, cell-based
PC-3 = test: Inhibition of cell migration in human PC-3 cells; format: functional, cell-based
Cell membrane = test: Induction of cell membrane permeabilization in Leishmania amazonensis IFLA/BR/67/PH8 promastigotes incubated for 24 hrs; format: subcellular
In short: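 Promastigotes were incubated 24 h with 1.0 μM. Membrane permeability was measured by ethidium bromide fluorescence against untreated cells.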

HaCaT = test: Antiproliferative activity against human HaCaT cells assessed as inhibition of cell proliferation incubated for 72 hrs by MTT assay; format: functional, cell-based
Leishmania amazonensis [26] = test: Antileishmanial activity against Leishmania amazonensis IFLA/BR/67/PH8 amastigotes infected in female BALB/c mouse assessed as reduction in mean lesion at 5 mg/kg, topically administered for 32 days and measured after 8 to 13 week; conditions: route topical, time 8-13 weeks
Leishmania amazonensis [27] = test: Antileishmanial activity against Leishmania amazonensis IFLA/BR/67/PH8 amastigotes infected in female BALB/c mouse assessed as total ulcerated area by measuring delay in ulcer progression at 5 mg/kg, topically administered for 32 days and measured after 8 to 13 week; conditions: route topical, time 8-13 weeks
Leishmania amazonensis [28] = test: Antileishmanial activity against Leishmania amazonensis assessed as reduction in parasite proliferation at 50 microg/ml incubated for 72 hrs; format: functional; set-up: scale not given: the % may be the effect or the level left; conditions: dose 50 µg/ml
Leishmania amazonensis [29] = test: Antileishmanial activity against Leishmania amazonensis assessed as reduction in parasite proliferation incubated for 72 hrs; format: functional, organism-based

CC(C)[C@H]1OC(=O)[C@H](Cc2ccccc2)N(C)C(=O)[C@@H](C(C)C)OC(=O)[C@H](Cc2ccccc2)N(C)C(=O)[C@@H](C(C)C)OC(=O)[C@H](Cc2ccccc2)N(C)C1=O
EC50 (Leishmania amazonensis [1]): 1200 nM | EC50 (Leishmania amazonensis [2]): 800 nM | EC50 (Leishmania braziliensis [3]): 900 nM | EC50 (Leishmania braziliensis [4]): 600 nM | CC50 at 24 h [5]: 17800 nM | EC50 (Trypanosoma cruzi): 3400 nM | CC50 at 24 h [6]: 45500 nM | selectivity ratio [7]: 14.8 | selectivity ratio [8]: 22.3 | selectivity ratio [9]: 19.8 | selectivity ratio [10]: 29.7 | selectivity ratio [11]: 13.4 | Activity (Leishmania amazonensis [12]): Active | Activity (Leishmania amazonensis [13]): Active | Activity (Leishmania amazonensis [14]): Active | Activity (Leishmania amazonensis [15]): Active | Activity (Leishmania amazonensis [16]): Active | Activity (Leishmania braziliensis [17]): Active | Activity (Leishmania braziliensis [18]): Active | Activity (Leishmania braziliensis [19]): Active | Activity (Leishmania amazonensis [20]): Active | Activity (Leishmania amazonensis [21]): 95% | Activity (Leishmania amazonensis [22]): Active | Activity (Leishmania braziliensis [23]): 89% | Activity [24]: Non-toxic | Activity (Leishmania amazonensis [25]): Active | inhibition (MDA-MB-231): Active | inhibition (PC-3): Active | Activity (Cell membrane): Active | IC50 (HaCaT): 3900 nM | Activity (Leishmania amazonensis [26]): inactive | Activity (Leishmania amazonensis [27]): Active

O=c1cc(CO)occ1O [KOJIC ACID]
Activity (Leishmania amazonensis [28]): 79% | EC50 (Leishmania amazonensis [29]): 27.8 µg/mL (≈ 196 µM)

C[C@@H]1[C@H](O)[C@@H](C)/C=C/C=C/C=C/C=C/C=C/C=C/C=C/[C@H](O[C@@H]2O[C@H](C)[C@@H](O)[C@H](N)[C@@H]2O)C[C@@H]2O[C@](O)(C[C@@H](O)C[C@@H](O)[C@H](O)CC[C@@H](O)C[C@@H](O)CC(=O)O[C@H]1C)C[C@H](O)[C@H]2C(=O)O [AMPHOTERICIN B]
EC50 (Leishmania amazonensis [1]): 200 nM | EC50 (Leishmania amazonensis [2]): 200 nM | EC50 (Leishmania braziliensis [3]): 200 nM | EC50 (Leishmania braziliensis [4]): 200 nM | EC50 (Trypanosoma cruzi): 2230 nM
